The list is not random: actives were taken first. Their share in the collection is about 2.3%.
TAAR1 ag – agonists of human TAAR1; activation, % at 3 µM; 360,000 compounds, 0.99% hits; AID 624467; CHO RD-HGA16 TAAR1, Fluo-8 calcium fluorescence; vehicle wells 0%, saturating PEA agonist 100%;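 active = activation above the mean activation of all test compounds in the run plus 3 SD, cut at about 38% in these data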
Target sequence (Q96RJ0 whole entry, looked up): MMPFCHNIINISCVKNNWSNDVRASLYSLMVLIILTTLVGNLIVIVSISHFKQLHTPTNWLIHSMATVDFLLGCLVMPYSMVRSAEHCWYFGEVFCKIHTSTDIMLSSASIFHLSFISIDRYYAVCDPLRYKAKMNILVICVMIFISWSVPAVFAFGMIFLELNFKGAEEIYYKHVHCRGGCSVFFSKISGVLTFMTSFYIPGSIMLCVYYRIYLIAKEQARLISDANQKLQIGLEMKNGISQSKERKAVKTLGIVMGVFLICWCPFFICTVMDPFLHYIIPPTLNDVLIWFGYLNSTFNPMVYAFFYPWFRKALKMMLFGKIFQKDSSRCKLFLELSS
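Test system: RD-HGA16 (CHO) cells co-expressing Gα16 and hTAAR1; dosing: one-point dosing at 3 µM (nominal); timing: 17-24 h seeding, 75 min 37 °C dye, 30 min RT; signal: kinetic Fluo-8 calcium fluorescence; read-out basis: % activation relative to PEA EC100 response; controls: DMSO and PEA EC100; replicates: n 1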
OXTR ag – human OXTR agonism | CHO-OTR cells, Fluo-8 calcium fluorescence; normalized: DMSO 0%, oxytocin 100% | activation, % at 3 µM | P30559 | 320,000 compounds, 0.32% hits;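 active = activation above the mean of all tested compounds plus 3 SD, cutoff set per screening run, cut at about 20% in these data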;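 also: peak over basal fluorescence ratio from a 100 s FLIPR kinetic read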
TAAR1 antagonist – human TAAR1 antagonism | Q96RJ0 | CHO RD-HGA16 TAAR1, Fluo-8 calcium fluorescence, antagonist | inhibition, % at 3 µM | 360,000 compounds, 1.5% hits;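 active = inhibition above a per-plate cutoff, the mean inhibition of test compounds on that plate plus 3 SD, cut at about 49% in these data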;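 also: 0% = DMSO plus EC80 beta-PEA response and 100% = DMSO alone without agonist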
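test system = CHO RD-HGA16 cells bearing hTAAR1 | replication = singlicate | controls = DMSO-only wells and EC80 β-PEA-stimulated wells | reagent = EC80 β-phenethylamine stimulus | read-out basis = percent inhibition of PEA-evoked calcium signal, max/basal emission ratio | schedule = seeding 17-24 h prior, 75-min 37 °C, 30-min RT dye loading | signal = kinetic Fluo-8 calcium fluorescence measurement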
OXTR potentiate – potentiates the human oxytocin receptor response | activation, % at 3 µM | AID 2445 | P30559 | 320,000 compounds, 0.061% hits | CHO-OTR cells, Fluo-8 calcium fluorescence, potentiator mode; 0% = oxytocin EC15, 100% = EC100;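 active = activation above that plate's cutoff, the mean activation of tested compounds plus 3 SD, cut at about 6.6% in these data, passing the limit was not always enough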;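 also: 100% uses oxytocin at 75 nM as the full agonist control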
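Measured by – Fluo-8 calcium dye fluorescence · Test system – human OTR in CHO cells · Dosing – one concentration, 3.0 µM compound · Controls – EC15 oxytocin alone as 0%, 75 nM oxytocin as 100% · Evaluation – normalized max/min fluorescence ratio, % activation · Timing – 6 min pre-incubation, 100 s read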
V1R ag counter – V1a receptor agonism, counter-screen for OXTR agonists | P37288 | CHO-V1R cells, Fluo-8 calcium fluorescence, agonist mode; 0% DMSO, 100% 3 nM vasopressin | activation, % at 3 µM | 320,000 compounds, 0.25% hits;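 active = activation above the mean activation of all tested compounds plus 3 SD, per screening run, cut at about 20% in these data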;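 also: signal is peak over basal fluorescence ratio across a 100 second FLIPR read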
OXTR pot confirm – confirmation of human oxytocin receptor potentiators | shares compounds with OXTR potentiate | CHO-OTR cells, Fluo-8 calcium fluorescence, potentiation; scaled from low-dose to maximal oxytocin | activation, % at 3 µM | 180 tested, under 10 active | AID 434985;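 active = mean percent activation over triplicates above a cutoff set from solvent-only control plates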;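 also: compounds tested in the presence of an EC15 dose of oxytocin; 0% = EC15 oxytocin with DMSO and 100% = EC100 oxytocin with DMSO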
V1aR agonist cf – confirmation of human vasopressin V1a receptor agonists; CHO-V1R cells, Fluo-8 calcium fluorescence, agonist; 180 compounds, 20% hits; activation, % at 3 µM; shares compounds with V1R ag counter;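 active = average activation exceeds primary screen hit cutoff, cut at about 21% in these data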;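 also: peak over basal fluorescence ratio during a 100 s FLIPR read; 0% = DMSO only wells and 100% = 3 nM vasopressin wells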
OXTR counter – counter-screen for V1a receptor agonists: oxytocin receptor agonists; shares compounds with V1R ag counter; CHO-OTR cells, Fluo-8 calcium fluorescence, agonist; activation, % at 3 µM; 180 compounds, 10% hits; AID 434969;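 active = mean activation over three repeats above the cutoff from the earlier oxytocin receptor agonist screen, cut at about 20% in these data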;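 also: peak over minimum fluorescence ratio within a 100 second FLIPR read; 0% = DMSO only wells and 100% = oxytocin high control wells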
The depositor's hits bear a star; . = not tested or not shown.

SMILES	TAAR1 ag	OXTR ag	TAAR1 antagonist	OXTR potentiate	V1R ag counter	OXTR pot confirm	others
O=C(NC(c1ccccc1)c1ccccc1)C1CCCC1	4	-2	-11	12*	-1	0
CCOc1ccc(S(=O)(=O)N(CC(=O)N2CCC(C(N)=O)CC2)c2ccc(F)cc2)cc1	2	-1	-12	-11	-1	.
COc1ccc2c(c1)OC[C@H]1[C@H]2N2C(=O)c3cc(F)ccc3NC(=O)[C@@]2(C)[C@H]1c1ccccc1	-1	2	7	13*	2	-8
Cc1cc(C)n(C(=O)C(C(=O)c2ccccc2)C(C)C)n1 (stereo not drawn)	0	-3	-1	11*	0	1
Nc1ccc(C(=O)Nc2ccc(NC(=O)c3ccco3)c(O)c2)cc1	1	1	6	-10	1	.
Cc1ccc2nc(/C(C#N)=C\c3ccc([N+](=O)[O-])o3)[nH]c2c1	26	9	9	-12	6	.
CCOc1ccc(CCNC(=O)COC(=O)c2cc(OC)cc(OC)c2)cc1OCC	-2	-2	-14	9.8*	-1	-3
O=C(CCS(=O)(=O)c1ccccc1)Nc1ccc(-c2nc3ccccc3s2)cc1	5	2	9	8	1	.
Cc1cccn2c(CN[C@@H]3CCCC[C@H]3c3ccccc3)c(C(=O)N3CCOCC3)nc12	8	-1	31	-11	0	.
CC(C)c1ccc(C2c3[nH]c4ccccc4c3C[C@H]3C(=O)N(c4ccccc4C(=O)N4CCC[C@@H]4C(=O)O)C(=O)N23)cc1 (stereo partly drawn)	1	1	-20	7	2	.
COc1ccc(/C=C/C(=O)NC(=S)NNC(=O)c2cccnc2)cc1	12	4	-11	-6	0	.
CCSC1=N/C(=C\C=C2/Oc3ccccc3N2CC)C(=O)S1	6	11	0	-7	23*	.	V1aR agonist cf=21*;OXTR counter=13
CC(=O)c1cccc(CN2CCCC(C(=O)Nc3cccc(-n4cccn4)c3)C2)c1 (stereo not drawn)	5	1	-28	-1	0	.
Cc1ccc(SCc2cc(=O)n3[nH]cnc3n2)cc1	20	1	-19	9.8*	-1	-4
Fc1ccccc1CCNc1c2c(nc3ncnn13)CCCC2	30	6	1	-9	5	.
O=C(O)c1ccc(-c2nnn(Cc3ccccc3F)n2)cc1	-4	2	-22	7.6*	2	-4
CCN(CC)C(=O)Cn1cc(S(=O)(=O)CC(=O)N2CCOCC2)c2ccccc21	0	0	4	-4	1	.
COCCOc1ccc(C(F)(F)F)cc1NC(=O)c1ccccc1	3	-2	11	14*	-1	-2
O=C(Cc1ccc(Cl)cc1)Nc1cc(S(=O)(=O)N2CCOCC2)ccc1N1CCCC1	1	-2	8	-15	0	.
CCOc1cc(C)c(C(C)C)cc1S(=O)(=O)n1cnc(C)c1	0	-3	13	-22	-1	.
CCOC(=O)[C@]12CCC=C1N(Cc1ccco1)C(=O)[C@H](CC(=O)NCC13CC4CC(CC(C4)C1)C3)C2	-2	.	-4	.	.	.
CCN(CC(=O)Nc1c(F)cccc1F)C(=O)/C=C/c1ccc2ccccc2n1	6	0	-12	21*	0	-5
CC1CCCN(C(=O)Nc2ccc([N+](=O)[O-])cc2)C1 (stereo not drawn)	18	.	-4	.	.	.
CCOc1ccc(C(=O)N2CCc3ccccc32)cc1	-1	-2	-3	12*	-1	0
CN(CC(=O)NCc1ccncc1)S(=O)(=O)c1ccc(F)cc1	22	0	-19	12*	1	-4
CCc1cc2c(-c3ccccc3)cc(=O)oc2cc1OC(C)C(=O)NCC1CCC(C(=O)O)CC1 (stereo not drawn)	0	1	-66	9.8*	0	-2

Screening data as filed in PubChem.
